According to ChEMBL document CHEMBL4725371, “A Novel Redox Modulator Induces a GPX4-Mediated Cell Death That Is Dependent on Iron and Reactive Oxygen Species” (J Med Chem, 2020):
pIC50: −log10 of the molar value. The source made the active and inactive calls. The calls are words filed in the database; no cut-off is given here.

Assays:
[1] = test system: MIA PaCa-2; experiment: Cytotoxicity against human MIA PaCa-2 cells measured after 72 hrs by MTT assay; format: functional, cell-based; conditions: MIA PaCa-2, 72 h
Outline: (§1)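 Cells were kept in RPMI 1640 with 10% FBS at 37 °C, 5% CO₂, under 35 passages. Cells were seeded, attached overnight and treated with compound or DMSO for 72 h. MTT was added at 0.3 mg/mL for 3 h, then dissolved in DMSO and read as absorbance at 570 nm. IC50 was fitted from the curve. Values are mean ± sd of three independent experiments.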

[2] = test system: PANC-1; experiment: Cytotoxicity against human PANC-1 cells measured after 72 hrs by MTT assay; format: functional, cell-based; conditions: PANC-1, 72 h; outline: as §1
[3] = test system: BXPC-3; experiment: Cytotoxicity against human BXPC-3 cells measured after 72 hrs by MTT assay; format: functional, cell-based; conditions: BXPC-3, 72 h; outline: as §1
[4] = test system: MIA PaCa-2; experiment: Induction of ferroptosis in human MIA PaCa-2 cells assessed as increase in lipid peroxidation at 0.5 uM measured after 24 hrs by C11-BODIPY dye based fluorescence assay; format: functional, cell-based
Outline: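 MIA PaCa-2 cells were treated for the set time, then given 10 μM C11-BODIPY for 30 min at 37 °C and washed. Fluorescence was read at 581/591 nm (reduced dye) and 488/510 nm (oxidized dye). The intensity ratio was compared by unpaired t-test.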

[5] = test system: MIA PaCa-2; experiment: Induction of reactive oxygen species in human MIA PaCa-2 cells at 200 uM measured after 30 mins in presence of N-acetylcysteine by CM-H2DCFDA dye based fluorescence assay; format: functional, cell-based
Outline: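 MIA PaCa-2 cells seeded at 1.8 × 10⁴/well, attached overnight, then loaded with 10 μM CM-H2DCFDA in HBSS for 40 min at 37 °C. Washed twice with warm DPBS; compounds added in HBSS. N-acetylcysteine used at 3 mM. Fluorescence read at Ex 483 / Em 530 nm, with the 30 min point taken. Unpaired t-test.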

[6] = test system: MIA PaCa-2; experiment: Induction of ferroptosis in human MIA PaCa-2 cells assessed as increase in lipid peroxidation at 100 uM measured after 24 hrs by C11-BODIPY dye based fluorescence assay; format: functional, cell-based
Outline: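 MIA PaCa-2 cells (RPMI 1640, 10% FBS, 37 °C, 5% CO2) exposed to compound for the set time, then 10 μM C11-BODIPY added for 30 min at 37 °C. After two DPBS washes, read in HBSS at 581/591 nm (reduced dye) and 488/510 nm (oxidized dye); emission ratio calculated, unpaired Student's t-test.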

[7] = test system: MIA PaCa-2; experiment: Inhibition glutathione synthesis in human MIA PaCa-2 cells at 1 to 2 uM measured after 2 to 4 hrs by GSH/GSSG-glo assay; format: functional, cell-based; conditions: dose microM 1-2, time hrs 2-4
Outline: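 GSH/GSSG-Glo luminescent assay: 15,000–20,000 MIA PaCa-2 cells per well, attached overnight, treated 2 h and 4 h. Cells were lysed with total or oxidized glutathione reagent, then luciferin generation (30 min, room temperature) and detection reagents added. Luminescence was read after 15 min. Ratio was computed from net RLU as (total − GSSG)/(GSSG/2).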

[8] = Drug level in mouse plasma treated with QD394 at 500 uM measured after 0.5 hrs by LC-MS/MS analysis

Compound | pIC50 [1] | pIC50 [2] | pIC50 [3] | also measured
O=C1C(Nc2ccc3c(c2)Cc2ccccc2-3)=CC(=O)c2ncncc21 | 5.66 | 5.80 | 5.59 | 
O=C1C(Nc2ccc(C3CCCCC3)cc2)=CC(=O)c2ncncc21 | 5.92 | 6.05 | 6.30 | 
COC(=O)c1ccc([C@H]2c3[nH]c4ccccc4c3C[C@H](C(=O)OC)N2C(=O)CCl)cc1 |  |  |  | Activity [4]: Active
O=C1C(Nc2ccc(-c3ccccn3)cc2)=CC(=O)c2ncncc21 | 5.70 | 6.10 | 5.57 | 
CCc1ccc(-c2ccc(NC3=CC(=O)c4ncncc4C3=O)cc2)cc1 | 5.82 | 5.64 | 5.80 | 
CC(C)(C)OO |  |  |  | Activity [5]: inactive; Activity [6]: Active
CCCCS(=N)(=O)CCC(N)C(=O)O (stereo unspecified) |  |  |  | inhibition [7]: Active
O=C1C(Nc2ccc(N3CCCCC3)cc2)=CC(=O)c2ncncc21 | 5.62 | 5.85 | 5.60 | 
O=C1C(Nc2ccc(N3CCOCC3)cc2)=CC(=O)c2ncncc21 | 5.82 | 6.10 | 5.64 | 
O=C1C(Nc2ccc(-c3ccc(Cl)cc3)cc2)=CC(=O)c2ncncc21 | 5.01 | 5.36 | 5.00 | 
COc1c(Nc2ccc(N3CCN(C)CC3)cc2)cc(OC)c2ncncc12 |  |  |  | Drug uptake [8]: Active
